Compound activity from PubChem BioAssay.
Autophagy mod: modulators of autophagy; MEF GFP-LC3 puncta imaging; test concentration mostly 10 µM; calls only at 10 µM (by protocol); 190,000 compounds, 0.98% hits;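 active = percentage of spot-positive cells more than 3 SD above its plate mean, without a fluorescence outlier flag or 80% toxicity; inconclusive = no clear call, values can overlap the other calls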;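 also: spot-positive cell cutoff set from DMSO-treated cells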
Dynein cargo inh: blocks dynein driven cargo transport along microtubules | AID 1381 | 220,000 compounds, 0.47% hits | z-score, hits read low | 3617.4 mouse cells, GR-EGFP nuclear translocation imaging; test concentration mostly 20 µM; stimulated with dexamethasone, 1 µM; active compounds read low;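 active = plate z-score of nuclear minus cytoplasmic receptor signal below a set negative limit, without overly bright fluorescence or cell loss, cut at about -3.5 in these data, passing the limit was not always enough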;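 also: z-score of nuclear minus cytoplasmic ring GR-EGFP intensity difference per well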
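Buffer or medium – tet-free medium with charcoal-stripped serum · Signal – automated 10x imaging of fixed Hoechst-stained cells · Also added – dexamethasone agonist, 1.0 µM final, for 30 min · Incubation – induction 48 h, compound 1 h, agonist 30 min · Read-out – GR-EGFP nuclear translocation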
b-catenin transl: modulators of beta-catenin nuclear translocation; HeLa beta-catenin nuclear translocation, immunofluorescence imaging; nuclear translocation activity, % at 5 µM; 190,000 compounds, 0.3% hits;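 active = nuclear translocation activity above 50% at 5 µM, with a well cell count of 50 or more; inconclusive = wells under 50 cells across six images, flagged as toxic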;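 also: per-cell ratio of nuclear to cytoplasmic median beta-catenin stain intensity; plate controls were DMSO negative control for no effect and GSK-3 inhibitor IX positive control for full effect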
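System: HeLa cells, endogenous beta-catenin; compound dosing: 5 µM primary single dose, 0.1% DMSO, 0.02–20 µM confirmation series; incubation: 24 h compound exposure at 37°C, 5% CO2; signal: beta-catenin immunofluorescence imaging with DAPI; evaluation: % activation, nuclear-to-cytoplasmic median beta-catenin signal ratio per cell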
MT stabilize HCS: stabilizes microtubules in HeLa cells; HeLa tubulin immunostaining HCS, 24 h; share of cells brighter than vehicle mean+2SD; % tubulin-high responders, % at 10 µM; 200,000 compounds, 0.83% hits;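 active = plate Z-score above 3 for both tubulin-high and condensed-nucleus cell shares, with cell loss under 80%, at 10 µM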;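 also: anti alpha tubulin signal scored within the nucleus-defined area of each cell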
Ins promoter up: MIN6 insulin promoter up-regulation. 190,000 compounds, 0.3% hits. z-score at 5 µM. MIN6 insulin promoter-GFP reporter, high-content imaging; active compounds read high. AID 1625;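 active = z-score above 3 at 5 µM with at least 500 cells counted in the well; inconclusive = wells under 500 cells, flagged as cytotoxic or low count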
* = called active by the depositor; i = inactive; ? = inconclusive; . = not tested or not shown; + = active, no number. An excerpt weighted towards active compounds, which were near 2.3% of everything screened.

SMILES	Autophagy mod	Dynein cargo inh	b-catenin transl	MT stabilize HCS	Ins promoter up
COc1ccc(C2NC(=S)NC(C)=C2C(=O)Nc2ccccn2)cc1OC (centres undefined)	+	1.6	-2	5	-0.64
COC(=O)c1c(C)[nH]c(C(=O)N2CCN(c3ccc(OC)cc3)CC2)c1C	i	-0.049	-1	4	0.52
Nc1cccc(C(=O)OCC(=O)Nc2cccc3c2C(=O)c2ccccc2C3=O)c1	+	0.065	.	3	-0.14
Cc1ccc(S(=O)(=O)Nc2ccccc2-c2ccccc2)cc1	+	-0.25	62*	36*	-0.01
C1=C(c2ccccc2)Nc2nnnn2C1	i	0.34	0	2	3.1*
COc1cccc(N2CC(O)=C(c3nc4ccccc4c(=O)[nH]3)C2=N)c1	+	-0.13	109*	26*	0.42
CC(C)(C)c1cc(C(=O)O)n(Cc2ccc(Cl)cc2Cl)n1	.	-0.21	2	.	-0.48
COc1ccc2c(c1)c1nc3ccccc3nc1n2CCCN1C(=O)c2ccccc2C1=O	i	0.43	-1	3	-0.31
Oc1c(C=NCc2ccc(F)cc2)[nH]c2ccc(Br)c(Cl)c12	+	-3.1	8	1	.
COc1cccc(NC(=O)N2CCN(c3nnnn3-c3ccccc3)CC2)c1	i	1.1	-1	2	3.1*
O=C(c1ccc2c(c1)OCO2)C1CCCN(C2CCN(CCc3ccccc3)CC2)C1 (centres undefined)	i	0.36	-4	2	-0.62
O=C(c1cnn2c(C(F)F)cc(-c3ccccc3)nc12)N1CCCCC1c1cccnc1 (centres undefined)	.	0.17	1	.	1.7
CCOc1ccccc1NC(=O)c1ccccc1-c1nc(-c2ccccc2)no1	i	0.044	2	32*	-1.3
COc1ccc(C2Sc3nncn3N2Cc2ccc(C#N)cc2)cc1 (centres undefined)	+	-0.093	-4	3	0.7
Cc1noc(NS(=O)(=O)c2ccc(NC(=O)C(CC(C)C)N3C(=O)c4ccccc4C3=O)cc2)c1C (centres undefined)	.	-0.57	0	.	0.27
COc1ccc(NC(=O)COC(=O)c2ccc(S(=O)(=O)N(C)c3ccccc3OC)cc2)c(OC)c1	i	-0.15	0	18*	0.48
N#CC1=C(N)Oc2cc(O)ccc2C1c1cccnc1 (centres undefined)	i	-0.012	-4	2	0.38
CCOC(=O)c1c(CN2CCN(c3ccccc3)CC2)oc2ccc(O)cc12	i	0.47	3	13*	1.2
CN(C)c1ccc2c(c1)OC(N)=C(C#N)C2c1cccc(F)c1 (centres undefined)	i	0.003	99*	8	-0.14
CCCCN(CC)C(=S)Nc1ccc2nc(N3CCN(C)CC3)cc(C)c2c1	i	-0.25	0	5	0.23
CCCS(=O)(=O)N1CCCC(C(=O)NCC(OC)OC)C1 (centres undefined)	i	0.13	-1	5	0.33
COc1cc(C(O)P(=O)(OCC(C)C)c2ccc(N(C)C)cc2)cc(OC)c1OC (centres undefined)	.	-0.11	2	.	.
COc1ccc2c(CC(=O)Nc3nccs3)coc2c1	i	-0.058	1	1	-0.41
COc1ccc(C2C=C(c3ccccc3)Nc3nnnn32)cc1 (centres undefined)	i	0.44	-4	5	-1.3
CCOC(=O)c1c2ccc(OCC(=O)N/N=C/c3ccc(C)cc3)cc2n2ccccc12	+	-1.8	4	10	0.5
SMILES	Autophagy mod	Dynein cargo inh	b-catenin transl	MT stabilize HCS	Ins promoter up
NC(=O)c1ccccc1NC(=O)CCc1ccccc1	i	0.15	0	5	-0.1
CC(=O)c1c(COC(=O)c2ccncc2)nc2ccccc2[n+]1[O-]	i	-0.24	-3	2	4.2*
CCC(C)c1ccc(S(=O)(=O)N2CCN(C(C)CC(=O)O)CC2)cc1 (centres undefined)	i	-0.14	3	6	-0.31
Cc1cc(C)cc(NC(=S)N2CCC(N(C)CC3CCCO3)CC2)c1 (centres undefined)	i	-0.56	0	2	0.3
O=C(CC1SC2=NCCN2C1=O)Nc1ccc(Br)cc1 (centres undefined)	i	0.038	-1	3	.
C/C(=N/NC(=O)C(C)n1nc(C)c([N+](=O)[O-])c1C)c1ccc(OCC(N)=O)cc1 (centres undefined)	.	-0.33	-1	.	-0.86
COc1ccc2c(c1)c(=O)c(C(=O)c1ccccc1)cn2Cc1ccccc1	i	2.1	-1	17*	0.68
CC(C)(C)c1ccc(/C=N/OCC(=O)NCc2ccc(F)cc2)cc1	i	-0.0084	.	12*	-0.56
O=C(COC(=O)c1cc(Br)ccc1O)Nc1cc(S(=O)(=O)N2CCCC2)ccc1Cl	i	0.089	0	1	-0.21
COc1ccc2cc3cc(C(=O)NCc4ccco4)oc3nc2c1	i	1.7	.	1	-0.64
COc1ccc(-n2cc(C#N)c(=O)n(Cc3ccc(F)cc3)c2=O)cc1	i	-0.7	31	24*	0.33
COc1ccc(N2CC(C(=O)N/N=C/c3ccc(C)cc3)CC2=O)cc1 (centres undefined)	i	2	54*	21	0.1
N=c1n(CCN2CCCCC2)c2ccccc2n1CC(O)COc1ccccc1 (centres undefined)	+	1.8	-1	3	-1.3
C=CCn1c(O)c(N=NC(=O)c2cccnc2)c2cc(Br)ccc21	.	1.7	-2	.	-0.65
CCc1nnc(NC(=O)CSc2nc3cc4c(cc3cc2CC)OCCO4)s1	+	2.2	-2	9	-0.16
O=C(C1CCCCC1)N1CCN(c2ccnc3cc(Cl)ccc23)CC1	.	-1	0	.	-1.2
COc1ccc(C(=O)c2cc([N+](=O)[O-])ccc2N2CCCC2)cc1	i	0.089	-4	20*	0.38
Cc1nn(-c2ccccc2)c2sc(C(=O)N(CC(=O)NC3CCCC3)Cc3ccco3)cc12	i	1.5	-2	40*	-0.69
CCC(=O)NC(c1cccs1)c1cc(Cl)c2cccnc2c1O (centres undefined)	+	-0.091	2	3	-4.2
CCOc1ccc(-c2cc(C(=O)N3CCN(c4ccccn4)CC3)c3ccccc3n2)cc1	i	-0.075	.	24*	0.21
O=c1oc2ccccc2cc1-c1nc2c(s1)CCc1ccccc1-2	+	-2.6	.	3	1.2
O=C(Cn1c(-c2ccccc2)c[n+]2ccsc12)c1ccc(Br)cc1	i	0.52	1	4	-1.9
COc1ccc(CNC(=O)C(C#N)c2nc3ccccc3nc2N2CCN(C)CC2)cc1 (centres undefined)	i	-0.014	-2	5	-0.78
COc1ccc(-c2coc3cc4oc(=O)c5ccccc5c4cc23)cc1F	i	-0.58	141*	12	-1.3
CN(C)c1ccc(/C=N/NC(=O)c2sccc2-n2cccc2)cc1	i	-0.12	-2	3	0.49
Cc1ccc2nc(NC(=O)CCNS(=O)(=O)c3ccc(Br)s3)sc2c1	+	0.11	-3	6	-0.86
